High-throughput results as filed in PubChem BioAssay.
An excerpt weighted towards active compounds, which were near 2.6% of everything screened.
UCH37 DUB inh: blocks the human deubiquitinase UCH37. hit rate 0.33% among 330,000. Q9Y5K5. purified proteasome/UCH37, Ub-AMC cleavage fluorescence. inhibition, % (test concentration not listed);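 active means mean inhibition over replicate wells above about 20%, limit read from the data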
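Test system – human UCH37 enzyme supplied as purified proteasome complex · Incubation – 30 min preincubation with enzyme, 25 min cleavage at room temperature · Detection – AMC fluorescence from Ub-AMC cleavage, excitation 355 nm, emission 460 nm · Benchmarks – no-proteasome wells (full inhibition) and compound-free wells (no inhibition)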
SENP8 block-1: blocks the human protease SENP8; Q96LD8; purified SENP8, Z-RLRGG-aminoluciferin cleavage, luminescence; inhibition, % at 10 µM; hit rate 1.2% among 330,000; in the data active means inhibition above about 50%
SENP6 block: inhibitors of human SENP6 protease. Q9GZR1. Recombinant SENP6 catalytic domain, aminoluciferin luminescence. inhibition, % at 10 µM. hit rate 1.8% among 330,000. AID 2599;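 active means inhibition above about 50% at the single tested dose, limit read from the data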
SENP8 block-2: inhibitors of human SENP8 protease. recombinant SENP8, Nedd8 substrate fluorescence. hit rate 0.64% among 360,000. Q96LD8. inhibition, % at 20 µM; in the data active means inhibition mostly above about 40%, no sharp cut-off; inactive means mostly below about 27%
SENP1 inh: SENP1 (human) catalytic domain inhibition | recombinant SENP1 catalytic domain, CyPet-SUMO1-YPet FRET cleavage | inhibition, % at 10 µM | hit rate 0.21% among 360,000 | AID 624204;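 active means inhibition at least 30% at 10 µM, raw YFP signal under a set limit, fluorescence ratio 0.5 to 1.5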
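Test system: recombinant human SENP1 catalytic domain, His6-tagged / Medium: pH 8 Tris buffer with EDTA, NaCl, BME, BSA, NP40, catalase / Also added: SUMO1 FRET substrate flanked by Cypet and Ypet, 25 nM / Times: 50 min reaction at room temperature / Signal: FRET, CFP and YFP emission / Control set: no-enzyme low control and enzyme-plus-DMSO high control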
SENP7 inh: SENP7 protease inhibition; Q9BQF6; recombinant SENP7, Z-RLRGG-aminoluciferin luminescence, 40 min; inhibition, % at 5 µM; hit rate 1.5% among 330,000; AID 434973;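 active means inhibition above about 50% at the single test dose, limit read from the data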
Target sequence (Q9BQF6 706-1050 limits assumed): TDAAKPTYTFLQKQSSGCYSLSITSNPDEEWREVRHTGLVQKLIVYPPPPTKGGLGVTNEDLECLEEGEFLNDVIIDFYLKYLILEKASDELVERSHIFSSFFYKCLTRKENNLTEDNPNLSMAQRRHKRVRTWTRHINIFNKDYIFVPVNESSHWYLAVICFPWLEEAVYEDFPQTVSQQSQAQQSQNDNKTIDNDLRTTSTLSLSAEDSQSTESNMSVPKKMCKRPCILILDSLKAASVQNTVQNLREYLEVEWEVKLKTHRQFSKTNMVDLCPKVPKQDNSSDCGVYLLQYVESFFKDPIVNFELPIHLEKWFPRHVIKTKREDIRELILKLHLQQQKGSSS
SENP8 confirm: human SENP8 inhibition, confirmed. shares compounds with SENP7 inh. Recombinant SENP8, Z-RLRGG-aminoluciferin luminescence, 60 min. inhibition, % at 12.5 µM. hit rate 40% among 6,200. AID 488912;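 active means mean inhibition across replicates above about 50%, limit read from the data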
SENP6 confirm: confirmation of human SENP6 protease inhibitors. inhibition, % at 12.5 µM. hit rate 58% among 6,200. recombinant SENP6, Z-RLRGG-aminoluciferin luminescence. shares compounds with SENP7 inh
SENP7 confirm: confirmation of human SENP7 protease inhibitors; inhibition, % at 12.5 µM; recombinant SENP7, Z-RLRGG-aminoluciferin luminescence, 40 min; hit rate 69% among 6,200; shares compounds with SENP7 inh; AID 488917
Casp3 select: selectivity test for SENP inhibitors: human caspase-3 inhibition | purified caspase-3, Z-DEVD-aminoluciferin luminescence, 60 min | AID 488918 | hit rate 60% among 6,200 | shares compounds with SENP7 inh | inhibition, % at 12.5 µM;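 active means mean inhibition above about 50%, limit read from the data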
Target sequence (P42574 28-227 limits assumed): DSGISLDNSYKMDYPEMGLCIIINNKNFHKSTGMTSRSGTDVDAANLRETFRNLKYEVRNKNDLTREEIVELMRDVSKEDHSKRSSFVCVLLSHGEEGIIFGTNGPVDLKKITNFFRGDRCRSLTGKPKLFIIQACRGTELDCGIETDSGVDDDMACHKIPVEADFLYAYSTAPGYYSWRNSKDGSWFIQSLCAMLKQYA
Luc interf: interferes with luciferase luminescence in SENP counter-screen; inhibition, % at 12.5 µM; shares compounds with SENP7 inh; hit rate 39% among 6,200; Pre-incubated SENP8/Z-RLRGG-aminoluciferin, luciferase luminescence interference;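 active means mean inhibition above about 50% when retested at one dose, limit read from the data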
Hits are given with their value; - = inactive; . = not tested or not shown.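 How the source made its calls, unless noted: active means mean inhibition above about 50% in the one-dose retest (limit read from the data); inactive means the rest.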

SMILES | UCH37 DUB inh | SENP8 block-1 | SENP6 block | SENP8 block-2 | SENP1 inh | SENP7 inh | SENP8 confirm | SENP6 confirm | SENP7 confirm | Casp3 select | Luc interf
COc1ccc(C(C)=NNC(=O)OC(C)(C)C)cc1[N+](=O)[O-] | - | . | . | . | . | . | . | . | . | . | .
COc1ccc2nc(Nc3ccccc3OC)sc2c1 | - | 92 | 92 | - | - | 98 | 96 | 96 | 101 | 91 | 87
O=C(C[n+]1ccc(C=NO)cc1)N1CCCCC1 | - | . | . | . | . | . | . | . | . | . | .
COCCCN1C(=O)C(=O)/C(=C(/O)c2ccc(OC)cc2)C1c1ccc(O)c(OC)c1 (stereo not drawn) | - | - | - | - | - | - | . | . | . | . | .
O=C(NC1CCCCC1)N1CCC(c2nc(-c3ccc(S(=O)(=O)N4CCCC4)cc3)no2)CC1 | - | - | - | - | - | - | . | . | . | . | .
c1ccc2c(c1)COc1c3cc4c(cc3nn1-2)OCO4 | . | . | . | - | - | . | . | . | . | . | .
O=C(/C=C/Nc1ccc(F)cc1F)c1ccc(Br)cc1 | - | - | - | - | - | 67 | - | - | - | - | -
O=[N+]([O-])c1ccc2c(c1)C(=NO)c1ccccc1-2 | - | . | . | . | . | . | . | . | . | . | .
CC(=NNC(=O)Cn1c(C)nc2ccccc21)c1cccs1 | - | . | . | . | . | . | . | . | . | . | .
Cc1ccc(/C=C/c2nnc(-c3cccc(C)c3)o2)cc1 | - | 68 | 80 | - | - | - | - | - | - | - | -
CN(C(=O)c1ccc(NC(=O)c2ccco2)cc1)c1ccccc1 | - | 61.2 | 80.8 | - | - | 81.4 | - | 69.2 | 86.7 | 88.1 | 72.1
O=C(Nc1c(-c2ccccc2)[nH][nH]c1=O)c1ccccc1 | . | . | . | - | - | . | . | . | . | . | .
O=C(O)c1cccc(Cn2c(Cl)c(C=NNc3ccccc3)sc2=O)c1 | - | . | . | . | . | . | . | . | . | . | .
C=C(C)C1CCC(C)=C1CC(C)(C)/C=N\n1cnnc1 (stereo not drawn) | . | - | - | - | - | - | . | . | . | . | .
CC(=O)c1cccc(Nc2nc(-c3ccccc3)nc3ccccc23)c1 | - | - | - | - | - | - | . | . | . | . | .
O=C(NN=Cc1ccc[nH]1)c1ccccc1OCc1ccccc1Cl | - | . | . | . | . | . | . | . | . | . | .
Cc1ccc(C(=O)Nc2cccc(C(=O)O)c2)cc1S(=O)(=O)N1CCOCC1 | - | 56.6 | 61.3 | - | - | - | 72.8 | 67.9 | 89.0 | 50.1 | -
CN(c1ccc(C(=O)Nc2ccc3c(c2)OCCO3)cc1)S(C)(=O)=O | - | - | 57 | - | - | - | 59 | 57 | 85 | 82 | 65
COc1cccc(NC(=O)COC(=O)c2c(C)nn(-c3ccccc3)c2C)c1 | - | 65 | 76 | - | - | 74 | 71 | 67 | 90 | 70 | 75
Cc1cccc(C)c1OCc1nc2ccccc2c(=O)n1N=Cc1ccc(OCC(=O)O)cc1 | - | . | . | . | . | . | . | . | . | . | .
CC(=O)N1C(=O)c2cccc3cccc(c23)C(=O)N1C(C)=O | - | - | - | . | . | - | . | . | . | . | .
COc1ccccc1C(=O)N=c1sc2c(C)ccc(OC)c2n1C | - | - | 57.9 | - | - | - | - | - | - | 53.0 | -
Cc1ccn2c(C=NOCc3ccc(F)cc3)c(-c3ccc(Cl)cc3)nc2c1 | - | . | . | . | . | . | . | . | . | . | .
N#C/C(=C(/O)c1ccco1)c1nc2ccccc2s1 | 20.0 | 81.4 | 90.0 | - | - | 56.7 | 90.7 | 90.7 | 99.7 | 91.0 | 74.4
N#CCSc1nnc2sc3ccccc3n12 | - | - | - | - | - | 87 | - | - | - | - | -
SMILES | UCH37 DUB inh | SENP8 block-1 | SENP6 block | SENP8 block-2 | SENP1 inh | SENP7 inh | SENP8 confirm | SENP6 confirm | SENP7 confirm | Casp3 select | Luc interf
CCN1CCN(c2ccc(NC(=O)c3cccc(OCc4ccccc4)c3)cc2)CC1 | - | - | 56.2 | - | - | - | - | - | - | - | -
CCOC(=O)c1cc2ccc3ccccc3c2s1 | - | - | 58 | - | - | - | - | - | 54 | - | -
COc1cccc(NC(=O)c2c(F)cccc2F)c1 | - | - | - | - | - | - | . | . | . | . | .
Cc1cc(C=C2C(=O)c3ccccc3C2=O)c(C)n1C | - | 56 | 66 | - | - | - | - | - | 72 | - | -
COc1ccc(C(=O)c2coc3ccc(OC(C)=O)cc23)cc1 | - | 60 | - | - | - | - | 58 | 55 | 66 | 50 | -
CC(C)Oc1cccc(C(=O)Nc2ccc(N3CCN(C)CC3)cc2)c1 | - | - | - | - | - | - | . | . | . | . | .
O=S(=O)(N=C(c1ccccc1)N1CCOCC1)c1ccc(F)cc1F | - | . | . | . | . | . | . | . | . | . | .
CN(N=Nc1ccc([N+](=O)[O-])cc1)c1ccccc1 | - | - | 59.8 | - | - | 59.6 | - | - | - | - | -
O=C(Nc1ccc2c(c1)CCC2)c1cc(F)cc(F)c1 | - | 70 | 72 | - | - | 77 | - | 78 | 95 | 65 | -
COc1ccc(N=Cc2c(O)c3ccccc3oc2=O)cc1 | - | - | 91 | - | - | 90 | 70 | 74 | 84 | 66 | -
Cc1ccsc1C=NNC(=O)c1ccc2nc[nH]c2c1 | - | . | . | . | . | . | . | . | . | . | .
COc1ccc(NC(=O)c2ccc(OC(F)F)cc2)cc1Cl | - | 95 | 93 | - | - | 97 | 86 | 95 | 100 | 92 | 76
Cc1ccccc1Cn1nnc(-c2cccc(C(=O)O)c2)n1 | - | - | 70.8 | - | - | - | 63.7 | 60.9 | 86.2 | 52.2 | 72.0
Cc1cccc(/C=N\NC(=O)c2ccc(Cl)cc2)c1O | . | - | - | - | - | 73.5 | - | - | - | 59.6 | -
CC(C)(C)c1ccc(/C=C/C(=O)Nc2nncs2)cc1 | - | - | - | - | - | 79.4 | - | - | - | - | -
Cn1c(C(=O)Nc2ccccc2)cc2sccc21 | - | - | 53.3 | - | - | - | - | - | 67.7 | - | 54.3
COc1ccc2c(c1)Cc1sc(NC(=O)c3cccs3)nc1-2 | - | 96 | 92 | - | - | 94 | 67 | 75 | 99 | 77 | -
CC1C(=O)C(C)C(c2cc(Br)ccc2O)NC1c1cc(Br)ccc1O (stereo not drawn) | . | . | . | - | - | . | . | . | . | . | .
Nc1nonc1-n1nnc(C(=O)NN=Cc2ccc(O)cc2)c1CN1CCCCCC1 | - | . | . | . | . | . | . | . | . | . | .
CC(=NNC(N)=S)c1ccc(-n2ccnc2)cc1 | - | . | . | . | . | . | . | . | . | . | .
O=C(Nc1ccc(Cl)cc1)c1ccc2snnc2c1 | - | - | - | - | - | - | . | . | . | . | .
Nc1nn(-c2cccc(F)n2)cc1-c1ccccc1 | - | 84 | 87 | - | - | 92 | - | 81 | 97 | 83 | -
COc1ccc(C(=O)c2nccc3cc(OC)c(OC)cc23)cc1OC | 48 | 95 | 89 | 65 | - | 92 | 86 | 92 | 81 | - | -
